# According to PubChem BioAssay AID720574 (Broad Institute, 2013):
# Where “and” joins values, the source holds several entries; their conditions need not be identical. Equal entries are not always repeated. The campaign covered roughly 96,000 compounds. About 140 (0.15%) were called active.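 How the source made its calls: active means mean replicate inhibition above about 25%, with at least 55% of replicates also reaching it (limit read from the data, passing the limit was not always enough); inconclusive means only one of those two conditions met; inactive means neither condition met.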 For the sample, actives were picked, then their nearest neighbours and some compounds at random. A structure can be active in one record and inactive in another.
# Molecular target: Lysine-specific demethylase 4C (Homo sapiens) (UniProt Q9H3R0)
# Experiment: KDM4C H3K9me3 demethylation inhibition – biochemical, single concentration HTS, primary screen (AID 720574)
# Settings: GST-KDM4C 2-372, H3K9me3 peptide, LANCE TR-FRET; at 12.5 µM; stronger effect = higher value
# Outline: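 material = GST-tagged GASC-1 (JMJD2C) catalytic fragment, aa 2-372 | amount = enzyme final amount 10 nM | medium = HEPES buffer, pH 7.5, plus ascorbate | also added = H3K9me3 peptide substrate, Fe(II), 2-oxoglutarate | dosing = single dose | times = 30 min demethylation and 1 h detection at room temperature | detection = LANCE TR-FRET | read-out basis = Fall in 671/618 emission ratio as inhibition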
# Chain of Lysine-specific demethylase 4C (Homo sapiens) (Q9H3R0 2-372 limits assumed): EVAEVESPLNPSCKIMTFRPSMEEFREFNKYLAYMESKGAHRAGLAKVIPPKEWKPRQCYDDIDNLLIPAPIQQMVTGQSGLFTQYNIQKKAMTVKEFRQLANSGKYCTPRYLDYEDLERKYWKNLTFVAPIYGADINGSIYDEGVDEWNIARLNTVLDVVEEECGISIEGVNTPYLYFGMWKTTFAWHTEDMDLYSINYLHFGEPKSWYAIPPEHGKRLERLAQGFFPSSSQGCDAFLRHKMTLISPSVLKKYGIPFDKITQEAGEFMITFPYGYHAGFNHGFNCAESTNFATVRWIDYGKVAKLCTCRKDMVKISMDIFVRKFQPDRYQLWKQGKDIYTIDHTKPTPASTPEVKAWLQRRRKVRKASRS
row,Structure (SMILES),inhibition
1,COCC(=O)Nc1ccc2c(c1)[C@H]1C[C@@H](CC(=O)NCc3ccccc3F)O[C@H](CO)[C@H]1O2,1.67% (inactive)
2,CO[C@@H]1CN(C)C(=O)c2cc(NC(=O)Nc3ccccc3F)ccc2OC[C@H](C)NC[C@H]1C,0.557% (inactive)
3,CN(C)C(=O)[C@@H]1[C@@H](CO)[C@@H]2Cn3c(ccc(C4=CCCC4)c3=O)[C@H]1N2Cc1ccccn1,1.36% (inactive)
4,CC(=O)N1CC2(C1)[C@@H](c1ccccc1)[C@@H](CO)N2C(=O)c1cnccn1,0.148% (inactive)
5,CO[C@@H]1CN(C)C(=O)c2cc(NC(=O)Nc3cc(F)ccc3F)ccc2OC[C@H](C)N(C(=O)c2ccccn2)C[C@@H]1C,-1.15% (inactive)
6,O=C(C[C@@H]1C=C[C@H](NC(=O)CN2CCOCC2)[C@@H](CO)O1)NC1CCC1,-2.2% (inactive)
7,COc1ccccc1S(=O)(=O)N[C@H]1CC[C@@H](CC(=O)NCc2cc(F)cc(F)c2)O[C@H]1CO,-1.06% (inactive)
8,C[C@H]1CN([C@@H](C)CO)C(=O)c2cccc(NC(=O)CCCCCC(=O)Nc3ccccc3N)c2O[C@@H]1CN(C)C(=O)NC1CCCCC1,0.11% (inactive)
9,O=C(NCC[C@@H]1CC[C@H](NC(=O)Nc2cc(F)ccc2F)[C@@H](CO)O1)Nc1ccc(Cl)cc1,0.858% (inactive)
10,CCCC(=O)Nc1ccc2c(c1)C(=O)N(C)C[C@H](OC)[C@H](C)CN(C(=O)c1ccccn1)[C@H](C)CO2,0.027% (inactive)
11,Cc1ccc(S(=O)(=O)NCC[C@H]2CC[C@H](NC(=O)c3ccccn3)[C@H](CO)O2)cc1,-1.29% (inactive)
12,O=C(C[C@H]1C=C[C@H](NC(=O)C2CCC2)[C@H](CO)O1)NCCCN1CCOCC1,1.01% (inactive)
13,CCCN(C)C[C@H]1Oc2ncc(-c3cccnc3)cc2C(=O)N([C@@H](C)CO)C[C@@H]1C,-0.329% (inactive)
14,CC(C)NC(=O)N1[C@H](CNC(=O)CN(C)C)[C@@H](c2ccccc2)[C@@H]1CO,-0.351% (inactive)
15,CC(C)NC(=O)N1C[C@@H]2[C@H](c3ccccc31)[C@@H](CO)N2Cc1ccc(Cl)cc1,1.62% (inactive)
16,CO[C@@H](CN(C)S(=O)(=O)c1ccccc1)[C@H](C)CN(Cc1ccccc1Cl)[C@H](C)CO,1.1% (inactive)
17,C[C@H](CO)N1C[C@H](C)[C@H](CN(C)Cc2ccncc2)Oc2ncc(C#CCC3CCCCC3)cc2C1=O,2.4% (inactive)
18,CCC(=O)Nc1ccc2c(c1)C(=O)N(C)C[C@@H](OC)[C@@H](C)CN(C(=O)CN(C)C)[C@@H](C)CO2,1.55% (inactive)
19,COC(=O)C[C@H]1C[C@H]2c3cc(NC(=O)NC4CCCCC4)ccc3O[C@H]2[C@H](CO)O1,9.44% (inactive)
20,CN(C)CC(=O)Nc1ccc2c(c1)[C@H]1C[C@@H](CC(=O)NCc3ccc(Cl)cc3)O[C@@H](CO)[C@H]1O2,-0.979% (inactive)
21,Cn1cnc(CCNC(=O)C[C@@H]2CC[C@H]3[C@@H](COC[C@@H](O)CN3C(=O)Nc3ccc(Cl)cc3)O2)c1,-0.915% (inactive)
22,COc1cccc(-c2ccc([C@@H]3[C@@H](CO)N4C(=O)CN(C(=O)C5CCCCC5)C[C@H]34)cc2)c1,-0.874% (inactive)

row,Structure (SMILES),inhibition
1,C[C@H](CO)N1C[C@H](C)[C@@H](CN(C)Cc2ccc(Oc3ccccc3)cc2)Oc2ccc(NS(=O)(=O)c3ccc(F)cc3)cc2CC1=O,-2.45% (inactive)
2,O=C(NCc1ccncn1)[C@@H]1[C@@H](CO)[C@@H]2Cn3c(ccc(-c4ccc(F)cc4)c3=O)[C@@H]2N1CC1CC1,12.7% (inactive)
3,C/C=C/c1ccc([C@H]2[C@@H](CO)N(C(=O)C3CC3)[C@@H]2CNC(=O)NC(C)C)cc1,0.927% (inactive)
4,CC(C)NC(=O)N[C@H]1CC[C@@H](CCNC(=O)C2CCC2)O[C@@H]1CO,-2.41% (inactive)
5,CCCN1C[C@H](C)[C@@H](OC)CN(C)C(=O)c2ccc(NC(=O)CC)cc2OC[C@@H]1C,2.58% (inactive)
6,C[C@@H]1CN([C@@H](C)CO)S(=O)(=O)c2ccc(C#Cc3ccc(F)cc3)cc2O[C@@H]1CN(C)CC1CC1,-2.29% (inactive)
7,O=C(C[C@@H]1CC[C@H]2[C@@H](COC[C@@H](O)CN2S(=O)(=O)c2cccc(F)c2)O1)NCCCN1CCOCC1,-0.281% (inactive)
8,CN1c2ccc(-c3cccc(F)c3)cc2[C@H]2[C@H](CCN2C(=O)C2CCCC2)[C@@H]1CO,5.91% (inactive)
9,C[C@H]1CN([C@@H](C)CO)C(=O)c2cc(C#Cc3ccccc3F)cnc2O[C@@H]1CN(C)C(=O)C1CC1,-1.28% (inactive)
10,COCC(=O)N(C)C[C@H]1Oc2cc(C#C[C@@H](C)O)ccc2S(=O)(=O)N([C@H](C)CO)C[C@H]1C,0.918% (inactive)
11,Cc1ccccc1S(=O)(=O)N1[C@H](CO)[C@@H](c2ccc(-c3ccccc3)cc2)[C@@H]1C#N,-3.67% (inactive)
12,CN1CCN(C(=O)C[C@@H]2CC[C@@H]3[C@@H](COc4ccc(NC(=O)c5ccc(F)c(F)c5)cc4C(=O)N3C)O2)CC1,-0.587% (inactive)
13,CCC(=O)Nc1ccc2c(c1)C(=O)N(C)[C@H]1CC[C@H](CC(=O)NCCOC)O[C@@H]1CO2,1.02% (inactive)
14,COc1ccc(S(=O)(=O)Nc2ccc3c(c2)C(=O)N([C@@H](C)CO)C[C@H](C)[C@@H](CN(C)C(=O)NC(C)C)OCCCC[C@H](C)O3)cc1,0.601% (inactive)
15,COCC#Cc1ccc([C@H]2[C@H](CO)N3C(=O)CN(C(=O)Nc4ccccc4F)C[C@@H]23)cc1,0.262% (inactive)
16,CS(=O)(=O)N1CC2(C1)[C@H](c1ccccc1)[C@H](CO)N2Cc1ccc(F)cc1,0.43% (inactive)
17,COc1ccc(C#Cc2ccc([C@H]3[C@H]4CN(C(=O)c5ccncc5)CC(=O)N4[C@H]3CO)cc2)cc1,-3.07% (inactive)
18,C[C@@H]1CN([C@@H](C)CO)S(=O)(=O)c2ccc(-c3ccccc3F)cc2O[C@H]1CN(C)Cc1cncnc1,5.07% (inactive)
19,CCCN1[C@@H]2c3ccc(-c4ccccc4)c(=O)n3C[C@@H]2[C@@H](CO)[C@@H]1C(=O)N(C)C,0.941% (inactive)
20,COc1ccc(-c2cn(CC[C@H]3CC[C@@H](N)[C@H](CO)O3)nn2)cc1,-0.108% (inactive)
21,COc1ccc2c3c(n(C)c2c1)[C@H](CO)N(C(=O)NC(C)C)CC31CCN(C(=O)NC(C)C)CC1,0.238% (inactive)
22,COc1ccc2c3c(n(C)c2c1)[C@@H](CO)N(C(=O)Nc1ccc(F)cc1)CC31CN(C(=O)NC(C)C)C1,-0.434% (inactive)

row,Structure (SMILES),inhibition
1,CS(=O)(=O)N1CC2(C1)[C@H](c1ccccc1)[C@@H](CO)N2C(=O)c1ccccc1,-0.995% (inactive)
2,CCC(=O)N1[C@H](C(=O)OC)[C@@H](CO)[C@@H]2Cn3c(ccc(-c4cccc(F)c4)c3=O)[C@@H]21,1.8% (inactive)
3,O=C(Nc1ccccc1F)N1CC(=O)N2[C@H](C1)[C@@H](c1ccc(C#CC3CC3)cc1)[C@@H]2CO,1.64% (inactive)
4,COc1ccc(-c2cnc3c(c2)C(=O)N([C@H](C)CO)C[C@@H](C)[C@H](CN(C)C(=O)Cc2ccncc2)O3)cc1,-0.262% (inactive)
5,O=C(c1ccccn1)N1CC2(C1)[C@@H](c1ccccc1)[C@@H](CO)N2C(=O)C1CCC1,-1.3% (inactive)
6,CCNC(=O)C[C@@H]1CC[C@@H]2[C@H](COc3ccc(NS(=O)(=O)c4ccccc4C)cc3C(=O)N2C)O1,2.37% (inactive)
7,O=C(CN1CCOCC1)N1CC(=O)N2[C@H](C1)[C@H](c1ccc(/C=C/c3ccccc3)cc1)[C@@H]2CO,0.257% (inactive)
8,CN(C)C(=O)C[C@@H]1CC[C@H](NC(=O)NC2CCCCC2)[C@@H](CO)O1,-0.283% (inactive)
9,COCC(=O)N1CC2(C1)CN(C(=O)COC)[C@@H](CO)c1c2c2ccc(OC)cc2n1C,2.79% (inactive)
10,CCC(=O)N(C)C[C@H]1Oc2ncc(-c3ccccc3OC)cc2C(=O)N([C@H](C)CO)C[C@H]1C,17.4% (inactive)
11,CCC(=O)Nc1ccc2c(c1)C(=O)N(C)C[C@@H](OC)[C@H](C)CN(Cc1cccnc1)[C@@H](C)CO2,-0.624% (inactive)
12,CO[C@@H]1CN(C)C(=O)c2cc(NC(=O)C3CCCC3)ccc2OC[C@H](C)N(C)C[C@@H]1C,-0.0185% (inactive)
13,O=C(C1CCOCC1)N1C[C@H]2[C@@H](c3ccccc31)[C@@H](CO)N2Cc1ccccc1,2.96% (inactive)
14,CO[C@H]1CN(C)C(=O)c2ccc(NS(=O)(=O)c3ccccc3)cc2OC[C@@H](C)N(Cc2nccs2)C[C@@H]1C,0.175% (inactive)
15,Cc1ccccc1-c1ccc(C2[C@@H]3CN(C(=O)C4CCCCC4)C[C@H]2N3)cc1 (some centres undefined),40% (active) and 1.58% (inactive)
16,O=C(C1CCCCC1)N1C[C@@H]2N[C@H](C1)C2c1ccc(-c2cccc(F)c2)cc1 (some centres undefined),4.43% (inactive) and 0.21% (inactive)
17,CN(C)CC(=O)N[C@@H]1CC[C@@H](CCn2cc(C3CC3)nn2)O[C@H]1CO,-0.3% (inactive)
18,CCCC(=O)Nc1ccc2c(c1)OC[C@H](C)N(C(=O)C1CCCC1)C[C@@H](C)[C@H](OC)CN(C)C2=O,0.661% (inactive)
19,C[C@@H]1CN([C@@H](C)CO)C(=O)c2cc(C#C[C@@H](C)O)cnc2O[C@H]1CN(C)CC1CCOCC1,4.17% (inactive)
20,COc1cccc(C(=O)Nc2ccc3c(c2)C(=O)N(C)[C@@H]2CC[C@@H](CC(=O)NCCCN4CCOCC4)O[C@@H]2CO3)c1,-0.807% (inactive)
